Published values from different studies.
Each line is one published result; the experiments were not run side by side.
Cell line: HepG2
Effect on: cell growth or viability

COc1cccc2c1C(=O)c1c(O)c3c(c(O)c1C2=O)C[C@@](O)(C(=O)CO)C[C@@H]3O[C@H]1C[C@H](N)[C@H](O)[C@H](C)O1
IC50 (MTT; 48 h): 0.1 µM

O=c1[nH]cc(F)c(=O)[nH]1
IC50 (WST-1; 48 h): 21.4 µM

Oc1c(I)cc(I)c2cccnc12
IC50 (MTT; 48 h): 80.1 µM

Fc1ccc(-c2nc3ccccc3[nH]2)cc1
IC50 (MTT; 48 h): 35.8 µM

O=C(N/N=C/c1cccn1CCN1CCCC1)Nc1cc2c(Nc3ccc(F)c(Cl)c3)ncnc2cc1O[C@H]1CCOC1
IC50 (MTT; 72 h): 0.64 µM

OCc1ccc2c(c1C#Cc1ccc(O)cc1)C(c1ccc(O)cc1)(c1ccc(O)cc1)c1cc(O)ccc1-2
IC50 (MTT; 48 h): > 50 µM

CN(C)CCn1cccc1/C=N/NC(=O)Nc1cc2c(Nc3ccc(F)c(Cl)c3)ncnc2cc1O[C@H]1CCOC1
IC50 (MTT; 72 h): 0.04 µM

COc1ccnc(-c2cc(OC)ccn2)c1
IC50 (MTT; 48 h): > 50 µM

CN(C)c1ccc(-c2nc3ccccc3[nH]2)cc1
IC50 (MTT; 48 h): 37.5 µM

O=Cc1ccc(CO)o1
IC50 (WST-1; 48 h): 77.7 µM

CCCCc1ccc2[nH]c(NC(=O)OC)nc2c1
IC50 (CCK-8; 72 h): 0.044 µM

CC(=O)Oc1ccc2c(c1)C(C)=CC(C)(C)N2Cc1ccccc1
IC50 (MTT; 72 h): 36 µM

COc1cc2c(Nc3ccc(NC(=O)c4ccccc4)cc3)ncnc2cc1OCCCN1CCOCC1
IC50 (MTS; 72 h): 0.6 µM

CC1=C(O)C(=O)C=C2C1=CC=C1[C@@]2(C)CC[C@@]2(C)[C@@H]3C[C@](C)(C(=O)OCCCBr)CC[C@]3(C)CC[C@]12C
IC50 (MTT; 48 h): 1.32 µM

COc1cc2ncnc(Nc3ccc(F)c(Cl)c3)c2cc1NC(=O)N/N=C/CN1CCN(C)CC1
IC50 (MTT; 72 h): 2.23 µM

CC(=O)O[C@H]1C(=O)[C@@]2(C)[C@H]([C@H](OC(=O)c3ccccc3)[C@]3(O)C[C@H](OC(=O)[C@H](O)[C@@H](NC(=O)c4ccccc4)c4ccccc4)C(C)=C1C3(C)C)[C@]1(OC(C)=O)CO[C@@H]1C[C@@H]2O
IC50: 2 µg/mL

CCCCNC(=O)NNC(=O)c1ccc(Nc2nccc(-c3ccccn3)n2)cc1
IC50 (MTT; 24 h): 15.7 µM

Oc1ccc(-c2csc(Nc3ccc4c(O)ncnc4c3)n2)cc1
IC50 (MTT): 14.2 µM

COc1cc2ncnc(Nc3ccc(F)c(Cl)c3)c2cc1NC(=O)N/N=C/CN1CCCCC1
IC50 (MTT; 72 h): 2.06 µM

O=C(NNC(=O)c1ccc(Nc2nccc(-c3ccc(Cl)cc3)n2)cc1)NC1CCCCC1
IC50 (MTT; 24 h): 13.1 µM

Cc1ccc2nc(-c3ccc(F)cc3)n(Cc3ccccc3)c2c1
IC50 (MTT): 27.2 µM

COc1cc2ncnc(Nc3ccc(F)c(Cl)c3)c2cc1NC(=O)N/N=C/c1cccn1CCN1CCOCC1
IC50 (MTT; 72 h): 0.03 µM

CC(C)C(=O)Nc1ccc([N+](=O)[O-])c(C(F)(F)F)c1
IC50 (CCK-8; 48 h): 2.54 µM

Cc1ccc2nc(-c3cccc(O)c3)[nH]c2c1
IC50 (MTT; 48 h): 95.3 µM

Cc1ccc(-c2csc(Nc3ccc4c(O)ncnc4c3)n2)cc1
IC50 (MTT): 12.6 µM

CCCCNC(=O)NNC(=O)c1cccc(Nc2nccc(-c3ccncc3)n2)c1
IC50 (MTT; 24 h): > 40 µM

Oc1c(Br)cc(Br)c2cccnc12
IC50 (MTT; 48 h): > 100 µM

COC(=O)CN=c1scc(-c2ccccc2)n1-c1ccccc1
IC50 (MTT; 72 h): 75.5 µM

CC1=C(O)C(=O)C=C2C1=CC=C1[C@@]2(C)CC[C@@]2(C)[C@@H]3C[C@](C)(C(=O)OCCO)CC[C@]3(C)CC[C@]12C
IC50 (MTT; 48 h): 0.62 µM

COc1cccc2c1C(=O)c1c(O)c3c(c(O)c1C2=O)C[C@@](O)(C(=O)CO)C[C@@H]3O[C@H]1C[C@H](N)[C@H](O)[C@H](C)O1
IC50 (neutral red; 48 h): 0.23 µg/mL

Nc1ccc(-c2csc(Nc3ccc4c(O)ncnc4c3)n2)cc1
IC50 (MTT): 15 µM

O=c1c(O)c(-c2ccc(O)cc2)oc2cc(O)cc(O)c12
IC50 (WST-1; 48 h): 34.4 µM

CCOc1ccc(-c2nc3ccccc3[nH]2)cc1
IC50 (MTT; 48 h): 43.1 µM

Cc1cc(=O)oc2ccc(-c3cc(-c4cccs4)nc(N)n3)c(O)c12
IC50 (MTT; 72 h): > 128 µg/mL

CC1=C(O)C(=O)C=C2C1=CC=C1[C@@]2(C)CC[C@@]2(C)[C@@H]3C[C@](C)(C(=O)OCCCCCCCCO)CC[C@]3(C)CC[C@]12C
IC50 (MTT; 48 h): 3.3 µM

O=C(NCCc1ccccc1)NNC(=O)c1ccc(Nc2nccc(-c3cccnc3)n2)cc1
IC50 (MTT): 5.48 µM

C=CCNC1=C2C[C@@H](C)C[C@H](OC)[C@H](O)[C@@H](C)/C=C(\C)[C@H](OC(N)=O)[C@@H](OC)/C=C\C=C(/C)C(=O)NC(=CC1=O)C2=O
IC50 (MTT): 0.086 µM

CCN(CC)CCn1cccc1/C=N/NC(=O)Nc1cc2c(Nc3ccc(F)c(Cl)c3)ncnc2cc1O[C@H]1CCOC1
IC50 (MTT; 72 h): 0.54 µM

COc1ccc(NC(=O)NNC(=O)c2cccc(Nc3nccc(-c4cccnc4)n3)c2)c(OC)c1
IC50 (MTT; 24 h): > 40 µM

Oc1ccccc1-c1nc2ccccc2[nH]1
IC50 (MTT; 48 h): 68.3 µM

O=[N+]([O-])c1ccc(-c2csc(Nc3ccc4c(O)ncnc4c3)n2)cc1
IC50 (MTT): 6.87 µM

Fc1cccc(Cl)c1-c1nc2ccccc2[nH]1
IC50 (MTT; 48 h): > 100 µM

COc1ccc(-c2cc(-c3ccc4oc(=O)cc(C)c4c3O)nc(N)n2)cc1
IC50 (MTT; 72 h): > 128 µg/mL

Clc1ccc(Cn2c(-c3ccc(Cl)cc3)nc3ccccc32)cc1
IC50 (MTT): 10.1 µM

COc1cc2ncnc(Nc3ccc(F)c(Cl)c3)c2cc1NC(=O)N/N=C/c1cccn1CCCN1CCOCC1
IC50 (MTT; 72 h): 0.12 µM

CC1=C(O)C(=O)C=C2C1=CC=C1[C@@]2(C)CC[C@@]2(C)[C@@H]3C[C@](C)(C(=O)OCCCCO)CC[C@]3(C)CC[C@]12C
IC50 (MTT; 48 h): 0.63 µM

O=C(N/N=C/c1cccn1CCN1CCOCC1)Nc1cc2c(Nc3ccc(F)c(Cl)c3)ncnc2cc1O[C@H]1CCOC1
IC50 (MTT; 72 h): 1.68 µM

Cc1cc(C)n(-c2nc(Nc3ccc(Cl)cc3)nc(-n3nc(C)cc3C)n2)n1
IC50 (MTT; 72 h): 19.5 µM
